Data reported in paper PMC11584596 (IDCases, 2024).
Converted amounts (≈) assume the structure as drawn. Where two headings read alike, the source gives them in different places.

Columns and labels:
[1] = tested on: methicillin-resistant Staphylococcus epidermidis (MRSE); experiment: Antimicrobial susceptibility; type: cell-based; details: for MIC: Staphylococcus epidermidis, MRSE; for MIC^1: MRSE isolate from sample 1 of periprosthetic fluid at diagnosis; for MIC^2: MRSE isolate from sample 2 of periprosthetic fluid at diagnosis
Procedure, shortened: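 Two MRSE isolates, each recovered from a separate sample of periprosthetic fluid taken by sterile drainage at diagnosis. A susceptibility profile was recorded for each isolate.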

[2] = tested on: Gram-positive infections; details: 30 of 32 patients who received at least two doses of oritavancin; cited from earlier work
[3] = tested on: shoulder PJI caused by methicillin-resistant Staphylococcus epidermidis (MRSE); experiment: Clinical course of shoulder prosthetic joint infection under oritavancin; type: in vivo, human (patient); details: ten sequential doses of 1200 mg over 28 weeks; single patient

| Compound | MIC ([1]; read-out: MIC^1) [µg/mL] | MIC ([1]; read-out: MIC^2) [µg/mL] | MIC^1 [1] [µg/mL] | further results |
| --- | --- | --- | --- | --- |
| CC1(C)S[C@@H]2[C@H](NC(=O)[C@H](N)c3ccccc3)C(=O)N2[C@H]1C(=O)O [Ampicillin] | > 2 | – | – | – |
| O=C(O)c1cn(C2CC2)c2cc(N3CCNCC3)c(F)cc2c1=O [Ciprofloxacin] | > 4 | > 4 | – | – |
| CCC[C@@H]1C[C@@H](C(=O)N[C@@H]([C@H]2O[C@H](SC)[C@H](O)[C@@H](O)[C@H]2O)[C@H](C)Cl)N(C)C1 [Clindamicin] | ≤ 0.25 | 0.25 (≈ 0.588 µM) | – | – |
| CC[C@H]1OC(=O)[C@H](C)[C@@H](O[C@H]2C[C@@](C)(OC)[C@@H](O)[C@H](C)O2)[C@H](C)[C@@H](O[C@@H]2O[C@H](C)C[C@H](N(C)C)[C@H]2O)[C@](C)(O)C[C@@H](C)C(=O)[C@H](C)[C@@H](O)[C@]1(C)O [Eritromicin] | – | – | ≤ 0.25 | MIC^2 [1]: 1 µg/mL (≈ 1.36 µM) |
| C[C@@H]1O[C@@H]1P(=O)(O)O [Fosfomicin c/G6P, Fosfomicin] | – | – | ≤ 16 | – |
| CC(=O)O[C@H]1C[C@@]2(C)[C@@H](C[C@@H](O)[C@H]3[C@@]4(C)CC[C@@H](O)[C@@H](C)[C@@H]4CC[C@@]32C)/C1=C(\CCC=C(C)C)C(=O)O [Fusidic Acid] | > 8 | 16 (≈ 31 µM) | – | – |
| CNC(C)C1CCC(N)C(OC2C(N)CC(N)C(OC3OCC(C)(O)C(NC)C3O)C2O)O1 (centres unmarked) [Gentamicin] | ≤ 1 | ≤ 0.5 | – | – |
| CC(=O)NC[C@H]1CN(c2ccc(N3CCOCC3)c(F)c2)C(=O)O1 [Linezolid] | 1 (≈ 2.96 µM) | 2 (≈ 5.93 µM) | – | – |
| COc1c(N2C[C@@H]3CCCN[C@@H]3C2)c(F)cc2c(=O)c(C(=O)O)cn(C3CC3)c12 [Moxifloxacin] | > 1 | – | – | – |
| CN[C@H](CC(C)C)C(=O)N[C@H]1C(=O)N[C@@H](CC(N)=O)C(=O)N[C@H]2C(=O)N[C@H]3C(=O)N[C@H](C(=O)N[C@H](C(=O)O)c4cc(O)cc(O)c4-c4cc3ccc4O)[C@H](O[C@H]3C[C@](C)(N)[C@@H](O)[C@H](C)O3)c3ccc(c(Cl)c3)Oc3cc2cc(c3O[C@@H]2O[C@H](CO)[C@@H](O)[C@H](O)[C@H]2O[C@H]2C[C@](C)(NCc3ccc(-c4ccc(Cl)cc4)cc3)[C@@H](O)[C@H](C)O2)Oc2ccc(cc2Cl)[C@H]1O [Oritavancin] | – | – | – | clinical success [2]: 93.8%; side effects [3]: no side effects reported |
| Cc1onc(-c2ccccc2)c1C(=O)N[C@@H]1C(=O)N2[C@@H]1SC(C)(C)[C@@H]2C(=O)O [Oxacillin] | > 2 | > 2 | – | – |
| CO[C@H]1/C=C/O[C@@]2(C)Oc3c(C)c(O)c4c(O)c(c(/C=N/N5CCN(C)CC5)c(O)c4c3C2=O)NC(=O)/C(C)=C\C=C\[C@H](C)[C@H](O)[C@@H](C)[C@@H](O)[C@@H](C)[C@H](OC(C)=O)[C@@H]1C [Rifampin] | > 1 | > 2 | – | – |
| CN(C)[C@@H]1C(O)=C(C(N)=O)C(=O)[C@@]2(O)C(O)=C3C(=O)c4c(O)cccc4[C@@](C)(O)[C@H]3C[C@@H]12 [Tetraciclin] | – | – | 1 (≈ 2.25 µM) | MIC^2 [1]: 2 µg/mL (≈ 4.5 µM) |
| CN(C)c1cc(NC(=O)CNC(C)(C)C)c(O)c2c1C[C@H]1C[C@H]3[C@H](N(C)C)C(O)=C(C(N)=O)C(=O)[C@@]3(O)C(O)=C1C2=O [Tigeciclin] | – | – | ≤ 0.25 | MIC^2 [1]: 0.25 µg/mL (≈ 0.427 µM) |
| Daptomicin | – | – | – | MIC^2 [1]: 0.25 µg/mL |
| Teicoplanin | – | – | < 2 | – |
| Vancomicin | – | – | 2 | MIC^2 [1]: ≤ 0.5 µg/mL |
